Data reported in ChEMBL document CHEMBL4715780, “Biological evaluation of tetracationic compounds based on two 1,4-diazabicyclo[2.2.2]octane moieties connected by different linkers” (Bioorg Med Chem, 2016).

Experiments:
[1] = tested on: Pseudomonas aeruginosa; assay: Bactericidal activity against Pseudomonas aeruginosa ATCC 9027 assessed as reduction in colony forming unit at 2.5 ug/ml measured at 2 hrs by time kill assay relative to control; type: functional; design: scale not given: the % may be the effect or the level left; conditions: dose 2.5 µg/ml
Method in brief: (§1)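 Overnight Pseudomonas aeruginosa culture adjusted in Mueller–Hinton broth to about 2.5 × 10⁵ CFU/mL. Compound added at 2.5, 5 or 10 µg/mL, then incubated at 37 °C with shaking (580 rpm) for 22 h. Viable colonies counted on plates at 2, 4, 6, 8 and 22 h. Quantification limit 100 CFU/mL; triplicate.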

[2] = tested on: Pseudomonas aeruginosa; assay: Bactericidal activity against Pseudomonas aeruginosa ATCC 9027 assessed as colony forming unit at 2.5 ug/ml measured at 2 hrs by time kill assay (reference value: 3.6 x 10^5 CFU/ml); type: functional; conditions: dose 2.5 µg/ml; method in brief: as §1
[3] = tested on: Pseudomonas aeruginosa; assay: Bactericidal activity against Pseudomonas aeruginosa ATCC 9027 assessed as colony forming unit at 5 ug/ml measured at 2 hrs by time kill assay (reference value: 3.6 x 10^5 CFU/ml); type: functional; conditions: dose 5 µg/ml; method in brief: as §1
[4] = tested on: Pseudomonas aeruginosa; assay: Bactericidal activity against Pseudomonas aeruginosa ATCC 9027 assessed as colony forming unit at 2.5 ug/ml measured at 6 hrs by time kill assay (reference value: 10^8 CFU/ml); type: functional; conditions: dose 2.5 µg/ml; method in brief: as §1
[5] = tested on: Proteus vulgaris; assay: Antibacterial activity against Proteus vulgaris ATCC 6380 assessed as bacterial growth inhibition by CLSI protocol based serial microdilution method; type: functional
[6] = tested on: Staphylococcus aureus; assay: Bactericidal activity against […] Staphylococcus aureus ATCC 25923 assessed as colony forming unit at 2.5 ug/ml measured at 4 hrs by time kill assay (reference value: 7.8 x 10^6 CFU/ml); type: functional; conditions: dose 2.5 µg/ml
Method in brief: (§2)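 S. aureus overnight culture was adjusted in MHB to ~8 × 10⁵ CFU/mL. Compound was added and the mixture incubated at 37 °C with shaking (580 rpm) for 22 h. Aliquots were plated for colony counts at 2, 4, 6, 8 and 22 h, with a quantification limit of 100 CFU/mL. Runs were done in triplicate.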

[7] = Cytotoxicity against human MCF7 cells assessed as reduction in cell viability measured after 24 hrs by MTT assay; type: cell-based
Method in brief: (§3)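 HEK293T or MCF-7 cells in IMDM with 10% FBS, seeded at 20,000 per well and grown overnight. Compounds at […] in fresh medium for 24 h at 37 °C, 5% CO₂. MTT then added for 4 h, precipitate dissolved overnight in SDS-HCl, absorbance read at 570 nm. Viability expressed relative to untreated cells, giving CC₅₀. Duplicate wells, at least two independent repeats.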

[8] = tested on: Staphylococcus aureus; assay: Antibacterial activity against methicillin-resistant Staphylococcus aureus CEMTC 675 assessed as concentration required to inhibit visible growth by CLSI protocol based serial microdilution method; type: functional
[9] = tested on: Staphylococcus aureus; assay: Bactericidal activity against […] Staphylococcus aureus ATCC 25923 assessed as colony forming unit at 1.25 ug/ml measured at 2 hrs by time kill assay (reference value: 10^6 CFU/ml); type: functional; conditions: dose 1.25 µg/ml; method in brief: as §2
[10] = tested on: Pseudomonas aeruginosa; assay: Bactericidal activity against Pseudomonas aeruginosa ATCC 9027 assessed as reduction in colony forming unit at 10 ug/ml measured at 2 hrs by time kill assay relative to control; type: functional; design: scale not given: the % may be the effect or the level left; conditions: dose 10 µg/ml; method in brief: as §1
[11] = tested on: Pseudomonas aeruginosa; assay: Bactericidal activity against Pseudomonas aeruginosa ATCC 9027 assessed as reduction in colony forming unit at 5 ug/ml measured at 8 hrs by time kill assay relative to control; type: functional; design: scale not given: the % may be the effect or the level left; conditions: dose 5 µg/ml; method in brief: as §1
[12] = tested on: Staphylococcus aureus; assay: Bactericidal activity against […] Staphylococcus aureus ATCC 25923 assessed as colony forming unit at 1.25 ug/ml measured at 22 hrs by time kill assay (reference value: 2.9 x 10^9 CFU/ml); type: functional; conditions: dose 1.25 µg/ml; method in brief: as §2
[13] = Selectivity index, ratio of CC50 for MDCK cells to EC50 for Influenza A virus (A/Puerto Rico/8/34 (H1N1)) infected in MDCK cells; type: toxicity, cell-based; conditions: dog, read-out: Ratio CC50/EC50
Method in brief: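 Ratio of CC₅₀ to EC₅₀, both in MDCK cells, with cytotoxicity run in parallel with the antiviral assay. EC₅₀ is the concentration halving virus production (0.3 log₁₀ EID₅₀ titre drop). It was obtained after 1 h compound pre-incubation, infection, 48 h at 37 °C, and hemagglutination read-out with 1% chicken erythrocytes.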

[14] = tested on: Staphylococcus aureus; assay: Bactericidal activity against […] Staphylococcus aureus ATCC 25923 assessed as colony forming unit at 5 ug/ml measured at 22 hrs by time kill assay (reference value: 2.9 x 10^9 CFU/ml); type: functional; conditions: dose 5 µg/ml; method in brief: as §2
[15] = tested on: Staphylococcus aureus; assay: Bactericidal activity against […] Staphylococcus aureus ATCC 25923 assessed as colony forming unit at 2.5 ug/ml measured at 8 hrs by time kill assay (reference value: 2.7 x 10^8 CFU/ml); type: functional; conditions: dose 2.5 µg/ml; method in brief: as §2
[16] = tested on: Staphylococcus aureus; assay: Bactericidal activity against […] Staphylococcus aureus ATCC 25923 assessed as colony forming unit at 2.5 ug/ml measured at 22 hrs by time kill assay (reference value: 2.9 x 10^9 CFU/ml); type: functional; conditions: dose 2.5 µg/ml; method in brief: as §2
[17] = tested on: Pseudomonas aeruginosa; assay: Bactericidal activity against Pseudomonas aeruginosa ATCC 9027 assessed as colony forming unit at 5 ug/ml measured at 8 hrs by time kill assay (reference value: 2.7 x 10^8 CFU/ml); type: functional; conditions: dose 5 µg/ml; method in brief: as §1
[18] = tested on: Escherichia coli; assay: Antibacterial activity against Escherichia coli ATCC 25922 assessed as bacterial growth inhibition by CLSI protocol based serial microdilution method; type: functional
[19] = tested on: Pseudomonas aeruginosa; assay: Bactericidal activity against Pseudomonas aeruginosa ATCC 9027 assessed as colony forming unit at 5 ug/ml measured at 22 hrs by time kill assay (reference value: 1.7 x 10^9 CFU/ml); type: functional; conditions: dose 5 µg/ml; method in brief: as §1
[20] = tested on: Citrobacter freundii; assay: Antibacterial activity against Citrobacter freundii ATCC 8090 assessed as concentration required to inhibit visible growth by CLSI protocol based serial microdilution method; type: functional
[21] = tested on: Influenza A virus; assay: Antiviral activity against Influenza A virus (A/Puerto Rico/8/34 (H1N1) infected in MDCK cells assessed as decrease in viral titer preincubated for 1 hr followed by viral infection and cultivated for 48 hrs followed by supernatant transferred to chicken erythrocyte for 1 hr followed by measuring ability to cause positive hemagglutination; type: functional, organism-based; conditions: A/Puerto Rico/8/1934(H1N1)
Method in brief: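 MDCK monolayers in MEM were pre-incubated with compound for 1 h at 37 °C, then infected with 10-fold virus dilutions (10⁻¹–10⁻⁶) and held 48 h at 37 °C, 5% CO₂. Supernatant was mixed with an equal volume of 1% chicken erythrocytes, 60 min at room temperature. Titre was taken from the highest dilution giving full agglutination (log₁₀ EID₅₀). Triplicate per concentration.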

[22] = tested on: Pseudomonas aeruginosa; assay: Bactericidal activity against Pseudomonas aeruginosa ATCC 9027 assessed as reduction in colony forming unit at 10 ug/ml measured at 4 hrs by time kill assay relative to control; type: functional; design: scale not given: the % may be the effect or the level left; conditions: dose 10 µg/ml; method in brief: as §1
[23] = Cytotoxicity against HEK293T cells assessed as reduction in cell viability measured after 24 hrs by MTT assay; type: cell-based, HEK-293T; conditions: human; method in brief: as §3
[24] = tested on: Staphylococcus aureus; assay: Bactericidal activity against […] Staphylococcus aureus ATCC 25923 assessed as colony forming unit at 2.5 ug/ml measured at 2 hrs by time kill assay (reference value: 10^6 CFU/ml); type: functional; conditions: dose 2.5 µg/ml; method in brief: as §2
[25] = tested on: Staphylococcus aureus; assay: Bactericidal activity against […] Staphylococcus aureus ATCC 25923 assessed as reduction in colony forming unit at 5 ug/ml measured at 4 hrs by time kill assay relative to control; type: functional; design: scale not given: the % may be the effect or the level left; conditions: dose 5 µg/ml; method in brief: as §2
[26] = tested on: Staphylococcus aureus; assay: Bactericidal activity against […] Staphylococcus aureus ATCC 25923 assessed as reduction in colony forming unit at 2.5 ug/ml measured at 2 hrs by time kill assay relative to control; type: functional; design: scale not given: the % may be the effect or the level left; conditions: dose 2.5 µg/ml; method in brief: as §2

SMILES | Activity [1] | Activity [2] | Activity [3] | Activity [4] | MIC [5] | Activity [6] | CC50 at 24 h [7] | MBC [8] | Activity [9] | Activity [10] | Activity [11] | Activity [12] | selectivity ratio [13] | Activity [14] | Activity [15] | Activity [16] | Activity [17] | MIC [18] | Activity [19] | MBC [20] | further results
CCCCCCCCCCCC[N+]12CC[N+](CCC[N+]34CC[N+](CCCCCCCCCCCC)(CC3)CC4)(CC1)CC2 | >=99.9% | 330 CFU/ml | <100 CFU/ml | <100 CFU/ml | 100 µg/mL | <100 CFU/ml | 5 µg/mL | 1 µg/mL | <100 CFU/ml | >=99.9% | >=99.9% | <100 CFU/ml | 7 | <100 CFU/ml | <100 CFU/ml | <100 CFU/ml | <100 CFU/ml | 1.6 µg/mL | <100 CFU/ml | 3.1 µg/mL | EC50 [21]: 1.9 µg/mL; Activity [22]: >=99.9%; CC50 at 24 h [23]: 6.5 µg/mL; Activity [24]: 330 CFU/ml
CCCCCCCCCCCC[N+]12CC[N+](Cc3ccccc3C[N+]34CC[N+](CCCCCCCCCCCC)(CC3)CC4)(CC1)CC2 | >=90% | 6800 CFU/ml | 130 CFU/ml | <100 CFU/ml | 100 µg/mL | <100 CFU/ml | 4 µg/mL | 1 µg/mL | <670 CFU/ml | ≥ 99.9% | >=99.9% | <100 CFU/ml | 2 | <100 CFU/ml | <100 CFU/ml | <100 CFU/ml | <100 CFU/ml | 1.6 µg/mL | <100 CFU/ml | 1.6 µg/mL | Activity [25]: 99.9%; Activity [26]: >=99%; EC50 [21]: 1 µg/mL; Activity [22]: >=99.9%; CC50 at 24 h [23]: 4 µg/mL; Activity [24]: 1000 CFU/ml
